In ChEMBL document CHEMBL1136788, “A novel antibacterial 8-chloroquinolone with a distorted orientation of the N1-(5-amino-2,4-difluorophenyl) group” (2003) one finds MIC and GM-MIC data, which are given here for 26 compounds.

Format in all cases: functional
One test relates to Escherichia coli. Nature of the test: Tested for in vitro antibacterial activity against Escherichia coli W9523. The gist of the method:
(§1)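 Agar dilution per NCCLS. Twofold serial dilutions (128–0.002 μg/mL) were made in Mueller Hinton medium. Plates were inoculated with about 10^4 organisms and incubated at 37 °C for 18 h. MIC was the lowest concentration giving no visible growth.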

Another test concerns Streptococcus pneumoniae. Description: Tested for in vitro antibacterial activity against Streptococcus pneumoniae W1466. The gist of the method: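 Agar dilution per NCCLS in Mueller Hinton medium supplemented with 10% horse blood. Twofold dilutions spanned 128–0.002 μg/mL. Inoculum was about 10^4 organisms, incubated at 37 °C for 18 h. MIC was the lowest concentration with no visible growth.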

The subject of another test is Staphylococcus aureus. Description: Tested for in vitro antibacterial activity against methicillin resistant Staphylococcus aureus W9501. The method in brief: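 Agar dilution per NCCLS standard method in Mueller Hinton medium; two-fold serial dilutions of test compound from 128 to 0.002 μg/mL. Plates inoculated with about 10^4 organisms, incubated 37 °C for 18 h. MIC read as lowest concentration giving no visible growth on the plate.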

Test [1] can be described thus: In vitro antibacterial activity against Gram (-) bacteria. The method in brief: (§2)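 Value is the geometric mean of MICs over a panel: 14 Gram (–) or 13 Gram (+) strains. MICs came from NCCLS agar dilution in Mueller Hinton medium (10% horse blood added for S. pneumoniae), with twofold dilutions from 128 to 0.002 μg/mL. Inoculum was about 10^4 organisms, at 37 °C for 18 h; endpoint was no visible growth.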

Test [2] can be described thus: Tested for in vitro antibacterial activity against Gram (+) bacteria. The method in brief: as §2
The next test has as its system Pseudomonas aeruginosa. Nature of the test: Tested for in vitro antibacterial activity against Pseudomonas aeruginosa W348. The gist of the method:
as §1

The structures appear in SMILES notation. ≈ marks a conversion by molar mass, not a printed value. Where only a bound is given, the exact number is not on record here.

`NC1CN(c2c(F)cc3c(=O)c(C(=O)O)cn(-c4ccc(F)cc4F)c3c2Cl)C1`: the MIC worked out at 32 µg/mL (≈ 75.5 µM) in the test on Escherichia coli, 0.03 µg/mL (≈ 0.0708 µM) in the test with Streptococcus pneumoniae, 8 µg/mL (≈ 18.9 µM) in the test on Staphylococcus aureus and 16 µg/mL (≈ 37.8 µM) in the test with Pseudomonas aeruginosa. In addition, the figures for the GM-MIC in test [1] and in test [2] were 0.06 µg/mL and 0.13 µg/mL, respectively.
With `Nc1c(F)ccc(-n2cc(C(=O)O)c(=O)c3cc(F)c(N4CC[C@H](N)C4)nc32)c1F`, the GM-MIC in test [1] was determined as 0.32 µg/mL; in test [2], 1.61 µg/mL.
Regarding `Nc1cc(-n2cc(C(=O)O)c(=O)c3cc(F)c(N4CC[C@H](N)C4)nc32)ccc1F`, the GM-MIC came to 0.14 µg/mL in test [1] and 0.45 µg/mL in test [2].
For `CN(C)C1CN(c2c(F)cc3c(=O)c(C(=O)O)cn(-c4cc(N)c(F)cc4F)c3c2Cl)C1`, the GM-MIC in test [1] turned out to be 0.22 µg/mL; in test [2] it was 0.12 µg/mL.
Take `Nc1cc(-n2cc(C(=O)O)c(=O)c3cc(F)c(N4CC[C@H](N)C4)nc32)c(F)cc1F`: the values for the GM-MIC in test [1] and in test [2] were 0.1 µg/mL and 0.26 µg/mL, respectively.
For `Cc1c(N2CC(N)C2)c(F)cc2c(=O)c(C(=O)O)cn(-c3cc(N)c(F)cc3F)c12`, the GM-MIC in test [1] came out at 0.03 µg/mL; in test [2] it was 0.09 µg/mL.
Take `Nc1cc(-n2cc(C(=O)O)c(=O)c3cc(F)c(N4CC(N)C4)cc32)c(F)cc1F`: the GM-MIC was 0.12 µg/mL in test [1] and 0.49 µg/mL in test [2].
Take `CNC1CN(c2c(F)cc3c(=O)c(C(=O)O)cn(-c4cc(N)c(F)cc4F)c3c2Cl)C1`: the GM-MIC in test [1] was 0.04 µg/mL; in test [2], 0.08 µg/mL.
Regarding `Nc1cc(-n2cc(C(=O)O)c(=O)c3cc(F)c(N4CC(N)C4)c(F)c32)c(F)cc1F`, the GM-MIC in test [1] was 0.08 µg/mL; in test [2], 0.42 µg/mL.
Take `Nc1cc(-n2cc(C(=O)O)c(=O)c3cc(F)c(N4CC[C@H](N)C4)c(F)c32)c(F)cc1F`: the GM-MIC in test [1] was 0.22 µg/mL; in test [2], 0.34 µg/mL.
As to `Nc1cc(-n2cc(C(=O)O)c(=O)c3cc(F)c(N4CC[C@H](N)C4)nc32)c(F)c(F)c1F`, the GM-MIC was found to be 1.81 µg/mL in test [1] and 3.22 µg/mL in test [2].
Taken in the same sequence, the figures for `Nc1cc(-n2cc(C(=O)O)c(=O)c3cc(F)c(N4CC[C@H](N)C4)cc32)c(F)cc1F` were 0.14 µg/mL and 0.22 µg/mL.
With `Nc1cc(-n2cc(C(=O)O)c(=O)c3cc(F)c(N4CCNCC4)c(Cl)c32)c(F)cc1F`, the GM-MIC in test [1] was determined as 0.52 µg/mL; in test [2], 1.61 µg/mL.
Regarding `Nc1ccc(F)c(-n2cc(C(=O)O)c(=O)c3cc(F)c(N4CC[C@H](N)C4)nc32)c1`, the GM-MIC in test [1] stood at 0.86 µg/mL; in test [2], 1.99 µg/mL.
Regarding `CC1(N)CN(c2c(F)cc3c(=O)c(C(=O)O)cn(-c4cc(N)c(F)cc4F)c3c2Cl)C1`, the GM-MIC is 0.06 µg/mL in test [1] and 0.1 µg/mL in test [2].
On the same counts, the results for `Nc1cc(-n2cc(C(=O)O)c(=O)c3cc(F)c(N4CCNCC4)cc32)c(F)cc1F` are 0.15 µg/mL and 1.05 µg/mL.
On the same counts, the results for `Nc1cc(-n2cc(C(=O)O)c(=O)c3cc(F)c(N4CC(N)C4)nc32)c(F)cc1F` are 0.15 µg/mL and 0.65 µg/mL.
In the case of `CCNC1CN(c2c(F)cc3c(=O)c(C(=O)O)cn(-c4cc(N)c(F)cc4F)c3c2Cl)C1`, the GM-MIC amounted to 0.08 µg/mL in test [1] and 0.12 µg/mL in test [2].
In the case of `Nc1cc(-n2cc(C(=O)O)c(=O)c3cc(F)c(N4CC(N)C4)c(Cl)c32)c(F)cc1F`, the MIC with Escherichia coli is 1 µg/mL (≈ 2.28 µM); with Streptococcus pneumoniae, 0.008 µg/mL (≈ 0.0182 µM); in the test on Staphylococcus aureus, 1 µg/mL (≈ 2.28 µM); in the test on Pseudomonas aeruginosa, 1 µg/mL (≈ 2.28 µM). The results for the GM-MIC in test [1] and in test [2] were 0.03 µg/mL and 0.07 µg/mL, respectively.
Consider `Nc1cc(-n2cc(C(=O)O)c(=O)c3cc(F)c(N4CC(N)C4)c(Br)c32)c(F)cc1F`, for which the values for the GM-MIC in test [1] and in test [2] were 0.04 µg/mL and 0.07 µg/mL, respectively.
As to `Nc1cc(-n2cc(C(=O)O)c(=O)c3cc(F)c(N4CCNCC4)nc32)c(F)cc1F`, the GM-MIC turned out to be 1.72 µg/mL in test [1] and 5.81 µg/mL in test [2].
In the case of `Nc1cc(-n2cc(C(=O)O)c(=O)c3cc(F)c(N4CCNCC4)c(F)c32)c(F)cc1F`, the results for the GM-MIC in test [1] and in test [2] were 0.39 µg/mL and 2.6 µg/mL, respectively.
As to `Nc1cc(-n2cc(C(=O)O)c(=O)c3cc(F)c(N4CC[C@H](N)C4)c(Cl)c32)c(F)cc1F`, the GM-MIC in test [1] is 1.21 µg/mL; in test [2] it was 1.16 µg/mL.
Consider `O=C(O)c1cn(C2CC2)c2cc(N3CCNCC3)c(F)cc2c1=O` [CIPROFLOXACIN], for which the values for the MIC in the test with Escherichia coli, with Streptococcus pneumoniae and against Staphylococcus aureus were 128 µg/mL (≈ 386 µM), 1 µg/mL (≈ 3.02 µM) and 128 µg/mL (≈ 386 µM), respectively. The GM-MIC is 0.04 µg/mL in test [1] and 0.99 µg/mL in test [2].
Consider `NC1CCN(c2nc3c(cc2F)c(=O)c(C(=O)O)cn3-c2ccc(F)cc2F)C1` (configuration not stated) [TOSUFLOXACIN], for which the results for the GM-MIC in test [1] and in test [2] were 0.12 µg/mL and 0.44 µg/mL, respectively.
For the compound `N[C@@H]1[C@H]2CN(c3nc4c(cc3F)c(=O)c(C(=O)O)cn4-c3ccc(F)cc3F)C[C@@H]12` [TROVAFLOXACIN], the minimal inhibitory concentration (MIC) against Escherichia coli is over 128 µg/mL; against Streptococcus pneumoniae, 0.25 µg/mL (≈ 0.6 µM); in the test with Staphylococcus aureus, 128 µg/mL (≈ 307 µM); with Pseudomonas aeruginosa, 16 µg/mL (≈ 38.4 µM). The GM-MIC in test [1] is 0.3 µg/mL; in test [2] it was 0.29 µg/mL.

One may read the MIC as the lowest concentration found to suppress growth. A lower MIC goes with inhibition by little substance.
